Reference: ChEMBL document CHEMBL4138186, “Synthesis and bio-evaluation of indole-chalcone based benzopyrans as promising antiligase and antiproliferative agents” (Eur J Med Chem, 2018)
Active and inactive are the calls of the source. No cut-off for these calls is given here.

Tests used:
[1] = molecular target: DNA ligase 1 (Homo sapiens) (UniProt P18858); experiment: Inhibition of human Lig1 at 10 uM using double strand nicked DNA as substrate after 30 mins in presence of ATP by acrylamide-based fluorescence-assay
Outline: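 Cy3-labelled nicked duplex (52-mer annealed to 25- and 27-mers; 1 pmol) with purified hLigI (0.2 pmol) in 50 mM Tris-Cl pH 7.5, 10 mM MgCl2, 0.25 mg/mL BSA, 100 mM NaCl, 500 µM ATP. Compound at 10 μM; 30 min at 37 °C. Stopped with formamide/EDTA; ligated and unligated strands separated on 7 M urea/12% denaturing gel. Triplicate.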

DNA [2] = experiment: Binding affinity to Escherichia coli pUC18 DNA assessed as protection against DNase1-mediated cleavage at 500 uM preincubated for 30 mins followed by DNase1 addition measured after 5 mins by 1% agarose gel based UV-transilluminator analysis; format: nucleic-acid assay
Outline: (§1)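 Linearized pUC18 plasmid DNA (100 ng) incubated with compound (250, 500, 700 μM) or controls (doxorubicin 100 μM; DAPI, methyl green, ampicillin 500 μM) for 30 min at 37 °C in ligation-like buffer. DNase I 0.0025 U added for 5 min at 37 °C, stopped with urea/EDTA buffer, resolved on 1% agarose and imaged under UV.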

MDA-MB-231 [3] = experiment: Antiproliferative activity against human MDA-MB-231 cells at 10 uM after 48 hrs by MTT assay; format: functional, cell-based
Outline: (§2)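 Cells seeded and allowed to adhere overnight, then given compound from 10 mM DMSO stock; DMSO alone as vehicle control. Grown 48 h, MTT (5 mg/ml) added for 3 h, formazan dissolved in DMSO, absorbance read at 590 nm. % inhibition = (A control − A treated)/A control × 100; three independent biological replicates. Single-point screen at 10 μM; IC50 from three independent experiments.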

HeLa [4] = experiment: Antiproliferative activity against human HeLa cells at 10 uM after 48 hrs by MTT assay; format: functional, cell-based; outline: as §2
DLD-1 [5] = experiment: Antiproliferative activity against human DLD1 cells at 10 uM after 48 hrs by MTT assay; format: functional, cell-based; outline: as §2
HepG2 [6] = experiment: Antiproliferative activity against human HepG2 cells at 10 uM after 48 hrs by MTT assay; format: functional, cell-based; outline: as §2
4T1 (Mus musculus) = experiment: Antiproliferative activity against mouse 4T1 cells at 10 uM after 48 hrs by MTT assay
MDA-MB-231 [7] = experiment: Antiproliferative activity against human MDA-MB-231 cells after 48 hrs by MTT assay; format: functional, cell-based; conditions: MDA-MB-231, 48 h; outline: as §2
DLD-1 [8] = experiment: Antiproliferative activity against human DLD1 cells after 48 hrs by MTT assay; format: functional, cell-based; conditions: DLD-1, 48 h; outline: as §2
HeLa [9] = experiment: Antiproliferative activity against human HeLa cells after 48 hrs by MTT assay; format: functional, cell-based; outline: as §2
HepG2 [10] = experiment: Antiproliferative activity against human HepG2 cells after 48 hrs by MTT assay; format: functional, cell-based; conditions: HepG2, 48 h; outline: as §2
HEK293 = experiment: Cytotoxicity against HEK293 cells after 48 hrs by MTT assay; format: cell-based; conditions: Homo sapiens, HEK293, 48 h
[11] = molecular target: T1, DNA ligase 3 (Homo sapiens) (UniProt P49916); experiment: Inhibition of human Lig3beta at 10 uM using double strand nicked DNA as substrate at 3.125 to 50 uM after 30 mins in presence of ATP by acrylamide-based fluorescence-assay
T1 sequence (whole entry): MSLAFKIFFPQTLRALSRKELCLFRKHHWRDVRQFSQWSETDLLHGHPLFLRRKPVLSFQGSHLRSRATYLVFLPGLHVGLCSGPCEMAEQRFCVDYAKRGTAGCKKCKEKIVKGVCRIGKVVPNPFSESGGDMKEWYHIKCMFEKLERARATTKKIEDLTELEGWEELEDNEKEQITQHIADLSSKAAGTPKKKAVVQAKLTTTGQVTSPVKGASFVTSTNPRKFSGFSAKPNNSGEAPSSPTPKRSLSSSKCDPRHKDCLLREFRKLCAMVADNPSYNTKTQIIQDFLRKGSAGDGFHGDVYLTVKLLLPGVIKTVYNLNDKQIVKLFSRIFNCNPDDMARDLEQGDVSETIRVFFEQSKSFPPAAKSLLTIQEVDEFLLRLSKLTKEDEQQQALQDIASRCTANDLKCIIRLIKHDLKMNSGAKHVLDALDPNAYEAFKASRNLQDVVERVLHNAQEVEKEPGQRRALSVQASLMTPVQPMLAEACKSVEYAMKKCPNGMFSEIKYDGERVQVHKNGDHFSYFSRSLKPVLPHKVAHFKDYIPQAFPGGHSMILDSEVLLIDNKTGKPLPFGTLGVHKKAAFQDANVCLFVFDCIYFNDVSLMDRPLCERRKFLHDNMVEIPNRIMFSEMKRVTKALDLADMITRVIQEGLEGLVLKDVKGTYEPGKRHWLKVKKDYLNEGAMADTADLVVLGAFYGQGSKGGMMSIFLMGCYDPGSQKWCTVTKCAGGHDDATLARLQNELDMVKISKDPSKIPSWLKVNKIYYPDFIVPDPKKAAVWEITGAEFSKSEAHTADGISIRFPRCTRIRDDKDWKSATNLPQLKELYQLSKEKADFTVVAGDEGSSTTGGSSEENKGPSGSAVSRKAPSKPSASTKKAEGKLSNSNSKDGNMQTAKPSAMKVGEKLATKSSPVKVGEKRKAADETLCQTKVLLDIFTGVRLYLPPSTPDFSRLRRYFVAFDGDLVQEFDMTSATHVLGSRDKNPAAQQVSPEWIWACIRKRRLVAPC

[12] = molecular target: LIG4/XRCC4 (Homo sapiens) (UniProt P49917+Q13426); experiment: Inhibition of human DNA Lig4/[…] at 10 uM using double strand nicked DNA as substrate after 30 mins in presence of ATP by acrylamide-based fluorescence-assay; format: protein-complex assay
[13] = molecular target: T2, DNA ligase (Enterobacteria phage T4) (UniProt P00970); experiment: Inhibition of T4 DNA ligase at 10 uM using double strand nicked DNA as substrate at 3.125 to 50 uM after 30 mins in presence of ATP by acrylamide-based fluorescence-assay; conditions: Tequatrovirus T4
T2 sequence (whole entry): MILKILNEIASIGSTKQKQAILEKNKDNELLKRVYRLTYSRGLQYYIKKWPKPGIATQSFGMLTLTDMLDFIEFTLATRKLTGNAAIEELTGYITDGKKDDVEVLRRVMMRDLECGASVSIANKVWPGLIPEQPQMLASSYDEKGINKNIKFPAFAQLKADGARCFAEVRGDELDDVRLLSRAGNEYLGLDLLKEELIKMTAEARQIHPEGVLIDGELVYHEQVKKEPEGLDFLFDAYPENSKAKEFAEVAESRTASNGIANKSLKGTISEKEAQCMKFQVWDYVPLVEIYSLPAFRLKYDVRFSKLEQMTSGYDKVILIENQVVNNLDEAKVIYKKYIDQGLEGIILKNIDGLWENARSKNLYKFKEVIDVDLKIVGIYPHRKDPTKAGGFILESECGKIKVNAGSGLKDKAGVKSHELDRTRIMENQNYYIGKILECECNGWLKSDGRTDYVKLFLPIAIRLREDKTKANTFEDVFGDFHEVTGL

[14] = molecular target: DNA ligase 1 (Homo sapiens) (UniProt P18858); experiment: Competitive inhibition of human Lig1 using non-ligatable double stranded nicked DNA as substrate after 2 hrs in presence of ATP by EMSA
Outline: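 Purified hLigI (10 pmol) with compound (31.25–500 μM) and 2 pmol 5'-FAM-labelled non-ligatable nicked duplex (dideoxy 3' end). Buffer: 50 mM Tris-Cl pH 7.5, 10 mM MgCl2, 0.25 mg/ml BSA, 100 mM NaCl, plus ATP. Incubated 2 h on ice, then 6.5% native PAGE. Three independent experiments.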

DNA [15] = experiment: Binding affinity to Escherichia coli pUC18 DNA assessed as protection against DNase1-mediated cleavage at 250 to 700 uM preincubated for 30 mins followed by DNase1 addition measured after 5 mins by 1% agarose gel based UV-transilluminator analysis; format: nucleic-acid assay; outline: as §1
DLD-1 [16] = experiment: Anti-migratory activity in human DLD1 cells at 2.5 to 5 uM after 12 to 48 hrs by wound healing assay; format: functional, cell-based
Outline: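 DLD-1 monolayer at 70-80% confluence scratched with a pipette tip, then exposed to 2.5 and 5 μM for 12, 24 and 48 h (methods state 12, 24, 36 h). Wound imaged by phase-contrast microscopy; % open area quantified at each time point. Mean of three independent experiments.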

DLD-1 [17] = experiment: Inhibition of colony formation of human DLD1 cells by crystal violet staining based assay; format: functional, cell-based
Outline: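 400 DLD-1 cells per well grown overnight in RPMI/10% FBS, then exposed to 1.25, 2.5 and 5 μM for 24 or 48 h. Medium replaced and colonies grown a further 10 days, medium changed every third day. Fixed and stained with 0.5% crystal violet/6% glutaraldehyde for 30 min at room temperature, then imaged.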

DLD-1 [18] = experiment: Induction of apoptosis in human DLD1 cells assessed as early apoptotic cells at 5 uM after 48 hrs by Annexin V-FITC/propidium iodide staining-based flow cytometric method relative to control; format: functional
Outline: (§3)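 DLD-1 cells exposed to 2.5, 5 and 10 μM for 48 h, harvested, washed in cold PBS and stained with Annexin V-FITC and PI in binding buffer at room temperature in the dark. Analysed by flow cytometry; early and late apoptotic fractions averaged from three independent experiments.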

DLD-1 [19] = experiment: Induction of apoptosis in human DLD1 cells assessed as late apoptotic cells at 5 uM after 48 hrs by Annexin V-FITC/propidium iodide staining-based flow cytometric method relative to control; format: functional; outline: as §3
DLD-1 [20] = experiment: Induction of apoptosis in human DLD1 cells assessed as early apoptotic cells at 10 uM after 48 hrs by Annexin V-FITC/propidium iodide staining-based flow cytometric method relative to control; format: functional; outline: as §3
DLD-1 [21] = experiment: Induction of apoptosis in human DLD1 cells assessed as late apoptotic cells at 10 uM after 48 hrs by Annexin V-FITC/propidium iodide staining-based flow cytometric method relative to control; format: functional; outline: as §3
DLD-1 [22] = experiment: Induction of apoptosis in human DLD1 cells after 48 hrs by Annexin V-FITC/propidium iodide staining-based flow cytometric method; format: functional, cell-based; outline: as §3
DLD-1 [23] = experiment: Induction of apoptosis in 3D-spheroids of human DLD1 cells assessed as increase in cell death after 72 hrs by FDA/propidium iodide dye based phase contrast microscopy; format: functional
Outline: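 DLD-1 spheroids formed by hanging drop (5×10^3 cells/10 μL RPMI, 3 days, 37 °C, 5% CO2), moved to 0.7% agarose-coated wells and grown 7 days. Treated 72 h at 25, 12.5 and 6.25. Stained with FDA 2 μg/ml and PI 20 μg/ml for 20 min in the dark; imaged by fluorescence microscopy.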

[24] = Antiproliferative activity against mouse 4T1 cells after 48 hrs by MTT assay

DNA ligase 1 (Homo sapiens), sequence (P18858 whole entry): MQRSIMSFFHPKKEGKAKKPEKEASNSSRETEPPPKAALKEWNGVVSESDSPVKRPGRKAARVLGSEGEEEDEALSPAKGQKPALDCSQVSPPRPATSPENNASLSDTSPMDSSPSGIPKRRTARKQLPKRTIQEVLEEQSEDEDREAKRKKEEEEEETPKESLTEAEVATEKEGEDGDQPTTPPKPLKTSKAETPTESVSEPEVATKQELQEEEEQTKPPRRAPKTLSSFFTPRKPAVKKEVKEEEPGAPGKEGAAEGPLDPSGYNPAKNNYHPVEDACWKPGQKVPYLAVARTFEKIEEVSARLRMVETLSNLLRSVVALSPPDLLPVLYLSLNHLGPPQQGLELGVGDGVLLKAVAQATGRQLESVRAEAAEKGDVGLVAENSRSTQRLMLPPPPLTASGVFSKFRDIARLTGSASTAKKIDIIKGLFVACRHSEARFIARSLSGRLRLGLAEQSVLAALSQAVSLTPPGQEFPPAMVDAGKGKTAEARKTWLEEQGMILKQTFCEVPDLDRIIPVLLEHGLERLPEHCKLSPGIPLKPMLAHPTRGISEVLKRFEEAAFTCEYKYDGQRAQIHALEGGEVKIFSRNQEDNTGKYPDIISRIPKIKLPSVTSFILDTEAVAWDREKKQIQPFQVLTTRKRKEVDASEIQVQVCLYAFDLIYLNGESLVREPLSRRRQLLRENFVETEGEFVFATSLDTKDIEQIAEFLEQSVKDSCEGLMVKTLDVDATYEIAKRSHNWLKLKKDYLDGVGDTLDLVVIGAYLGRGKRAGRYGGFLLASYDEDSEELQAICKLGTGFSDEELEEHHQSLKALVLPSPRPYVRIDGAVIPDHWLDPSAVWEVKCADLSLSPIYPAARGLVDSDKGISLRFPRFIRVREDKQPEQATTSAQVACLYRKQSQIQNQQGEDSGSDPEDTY

Row | Structure (SMILES) | inhibition [1] [%] | Activity (MDA-MB-231 [3]) | Activity (HeLa [4]) | Activity (DLD-1 [5]) | Activity (HepG2 [6]) | Activity (4T1 (Mus musculus)) | other results
1 | Cc1ccc(C(=O)/C=C/c2cc3c(c(C(C)(C)C)c2)OC(N)=C(C#N)C3c2c(C)[nH]c3ccccc23)cc1 (stereo unspecified) | < 20 | – | – | – | – | – | –
2 | CC1(C)S[C@@H]2[C@H](NC(=O)[C@H](N)c3ccccc3)C(=O)N2[C@H]1C(=O)O | – | – | – | – | – | – | Activity (DNA [2]): inactive
3 | COc1ccc2[nH]c(C)c(C3C(C#N)=C(N)Oc4c3cc(/C=C/C(=O)c3cccs3)cc4C(C)(C)C)c2c1 (stereo unspecified) | < 20 | Active | Active | Active | Active | Active | –
4 | COc1ccc(C(=O)/C=C/c2cc3c(c(C(C)(C)C)c2)OC(N)=C(C#N)C3c2c(C)[nH]c3ccc(Cl)cc23)cc1 (stereo unspecified) | > 50 | – | – | – | – | – | –
5 | Cc1[nH]c2ccccc2c1C1C(C#N)=C(N)Oc2c1cc(/C=C/C(=O)c1cccs1)cc2C(C)(C)C (stereo unspecified) | 69.4 | Active | Active | Active | Active | Active | IC50 (MDA-MB-231 [7]): 6.09 µM; IC50 (DLD-1 [8]): 4.66 µM; IC50 (HeLa [9]): 6.4 µM; IC50 (HepG2 [10]): 6.46 µM; IC50 (HEK293): 12.4 µM; inhibition [11]: inactive; inhibition [12]: Dose-dependent effect; inhibition [13]: inactive; inhibition [14]: Dose-dependent effect; Activity (DNA [15]): inactive; Activity (DLD-1 [16]): Active; inhibition (DLD-1 [17]): Dose-dependent effect; Activity (DLD-1 [18]): 17.38%; Activity (DLD-1 [19]): 14.85%; Activity (DLD-1 [20]): 26.53%; Activity (DLD-1 [21]): 50.96%; Activity (DLD-1 [22]): Dose-dependent effect; Activity (DLD-1 [23]): Active; IC50 [24]: 5.76 µM
6 | Cc1[nH]c2ccccc2c1C1C(C#N)=C(N)Oc2c(C(C)C)cc(/C=C/C(=O)c3cccs3)cc21 (stereo unspecified) | < 20 | Active | Active | Active | Active | Active | –
7 | COc1ccc2[nH]c(C)c(C3C(C#N)=C(N)Oc4c(C(C)C)cc(/C=C/C(=O)c5cccs5)cc43)c2c1 (stereo unspecified) | < 20 | Active | Active | Active | Active | Active | –
